Reference: ChEMBL document CHEMBL4270630
pEC50: −log10 of the molar value.

Assays:
Influenza B virus [1] = test: Antiviral activity against Influenza B virus B/Ned/537/05 infected in MDCK cells assessed as reduction in virus-induced cytopathic effect after 3 days by microscopic method; format: functional, organism-based; details: B/Ned/537/05, MDCK, 72 h
Procedure, shortened: (§1)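 Semi-confluent MDCK cells were infected at an MOI of 0.0004 PFU/cell in Ultra-MDCK infection medium with 2 μg/mL TPCK-trypsin, together with compounds. After 3 days at 35 °C, CPE was scored by microscopy and confirmed by MTS formazan viability. Values are means of two to five independent tests.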

[2] = Cytotoxicity against MDCK cells assessed as alteration in cell morphology after 3 days by microscopic method; format: cell-based, Canis lupus familiaris; details: dog
Procedure, shortened: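 Mock-infected MDCK cells were treated with compounds in parallel with the antiviral assay, 3 days at 35 °C. MCC is the concentration causing minimal change in cell morphology by microscopy. CC50 is the 50% cytotoxic concentration by MTS formazan viability assay.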

[3] = Cytotoxicity against human A549 cells assessed as changes in cell morphology after 3 days by microscopic method; format: cell-based
Procedure, shortened: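 Mock-infected A549 cells were incubated with compounds for 3 days. MCC is the concentration causing minimal change in cell morphology by microscopy.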

Human coronavirus 229E [4] = test: Antiviral activity against Human coronavirus 229E infected in HEL299 cells assessed as reduction in virus induced cytopathic effect after 5 days by microscopic method; format: functional, organism-based; details: HEL 299, 120 h
Procedure, shortened: (§2)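 Confluent HEL 299 cells in medium with 2% FCS were exposed to HCoV-229E (100 CCID50/well) together with compounds and held for 5 days at 35 °C. EC50 (CPE reduction) and MCC (minimal morphology change) were determined by microscopy. SI is MCC/EC50.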

Influenza A virus [5] = test: Antiviral activity against Influenza A virus A/PR/8/34(H1N1) infected in MDCK cells assessed as reduction in virus-induced cytopathic effect after 3 days by microscopic method; format: functional, organism-based, A/Puerto Rico/8/1934(H1N1); details: Influenza A virus, A/Puerto Rico/8/1934(H1N1), MDCK, 72 h
Procedure, shortened: as §1, with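 “viability. EC50 is the concentration giving 50% inhibition of virus-induced CPE.” for “viability.”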

Influenza A virus [6] = test: Antiviral activity against Influenza A virus A/Virginia/ATCC3/2009(H1N1pdm) infected in MDCK cells after 3 days by MTS assay; format: functional, organism-based, Influenza A virus (A/Virginia/03/2009(H1N1)); details: 72 h
Procedure, shortened: as §1, with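 “viability. EC50 is the concentration giving 50% inhibition of virus-induced CPE.” for “viability.”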

H3N2 subtype [7] = test: Antiviral activity against Influenza A virus A/HK/7/87(H3N2) infected in MDCK cells assessed as reduction in virus-induced cytopathic effect after 3 days by microscopic method; format: functional, organism-based; details: A/Hong Kong/7/1987(H3N2), 72 h
Procedure, shortened: as §1, with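 “viability. EC50 is the concentration giving 50% inhibition of virus-induced CPE.” for “viability.”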

H3N2 subtype [8] = test: Antiviral activity against Influenza A virus A/HK/7/87(H3N2) infected in MDCK cells after 3 days by MTS assay; format: functional, organism-based; details: A/Hong Kong/7/1987(H3N2), 72 h
Procedure, shortened: as §1, with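 “viability. EC50 is the concentration giving 50% inhibition of virus-induced CPE.” for “viability.”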

Influenza B virus [9] = test: Antiviral activity against Influenza B virus B/Ned/537/05 infected in MDCK cells after 3 days by MTS assay; format: functional, organism-based; details: B/Ned/537/05, MDCK, 72 h; procedure, shortened: as §1
Influenza A virus [10] = test: Antiviral activity against Influenza A virus A/Virginia/ATCC3/2009(H1N1pdm) infected in MDCK cells assessed as reduction in virus-induced cytopathic effect after 3 days by microscopic method; format: functional, organism-based, Influenza A virus (A/Virginia/03/2009(H1N1)); details: 72 h
Procedure, shortened: as §1, with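 “viability. EC50 is the concentration giving 50% inhibition of virus-induced CPE.” for “viability.”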

Human coronavirus 229E [11] = test: Antiviral activity against Human coronavirus 229E infected in human A549 cells assessed as reduction in virus RNA level after 3 days by qRT-PCR method; format: functional; details: A549, 72 h
Procedure, shortened: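 Confluent A549 cells were infected with HCoV-229E in 2% FCS medium with compounds present. The inoculum was removed at 1 h and compounds were kept on at 35 °C. Supernatants were harvested at day 3, lysed at 75 °C for 10 min, and viral genome copies counted by one-step qRT-PCR.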

Influenza A virus [12] = test: Antiviral activity against Influenza A virus A/PR/8/34(H1N1) infected in MDCK cells after 3 days by MTS assay; format: functional, organism-based, A/Puerto Rico/8/1934(H1N1); details: Influenza A virus, A/Puerto Rico/8/1934(H1N1), MDCK, 72 h
Procedure, shortened: as §1, with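 “viability. EC50 is the concentration giving 50% inhibition of virus-induced CPE.” for “viability.”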

[13] = Cytotoxicity against HEL299 cells assessed as changes in cell morphology after 5 days by microscopic method; format: cell-based, HEL 299; details: human; procedure, shortened: as §2
MDCK = test: Cytotoxicity against MDCK cells assessed as reduction in cell viability after 3 days by MTS assay; format: cell-based, Canis lupus familiaris; details: dog, mdck, 72 h
Influenza B virus [14] = test: Antiviral activity against Influenza B virus B/HK/05/72 infected in MDCK cells after 3 days by MTS assay; format: functional, organism-based; details: B/Hong Kong/05/1972, MDCK, 72 h
Procedure, shortened: as §1, with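 “viability. EC50 is the concentration giving 50% inhibition of virus-induced CPE.” for “viability.”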

Influenza B virus [15] = test: Antiviral activity against Influenza B virus B/HK/05/72 infected in MDCK cells assessed as reduction in virus-induced cytopathic effect after 3 days by microscopic method; format: functional, organism-based; details: B/Hong Kong/05/1972, MDCK, 72 h
Procedure, shortened: as §1, with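 “viability. EC50 is the concentration giving 50% inhibition of virus-induced CPE.” for “viability.”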

Structure (SMILES) | pEC50 (Influenza B virus [1]) | MCC at 72 h [2] [µM] | MCC at 72 h [3] [µM] | pEC50 (Human coronavirus 229E [4]) | pEC50 (Influenza A virus [5]) | pEC50 (Influenza A virus [6]) | pEC50 (H3N2 subtype [7]) | pEC50 (H3N2 subtype [8]) | pEC50 (Influenza B virus [9]) | pEC50 (Influenza A virus [10]) | EC90 (Human coronavirus 229E [11]) [µM] | EC99 (Human coronavirus 229E [11]) [µM] | pEC50 (Influenza A virus [12]) | MCC at 120 h [13] [µM] | CC50 (MDCK) [µM] | pEC50 (Influenza B virus [14]) | pEC50 (Influenza B virus [15])
CCCCCCSC1=C(SCCCCCC)C(=O)N(CCOCCOCCOCCOCc2cn(C3C(=O)N[C@@H]4Cc5ccc(c(Cl)c5)Oc5cc6cc(c5O)Oc5ccc(cc5Cl)[C@@H](O[C@@H]5O[C@H](CO)[C@@H](O)[C@H](O)[C@H]5NC(C)=O)[C@H]5NC(=O)[C@H](NC(O)[C@@H]6NC(=O)[C@@H](NC4=O)c4cc(O)cc(c4)Oc4cc3ccc4O)c3ccc(O)c(c3)-c3c(O)cc(O)cc3[C@H](C(=O)O)NC5=O)nn2)C1=O (some centres not stated) | 5.74 | 20 | > 50 | 5.27 | 5.70 | 5.22 | 5.70 | 5.54 | 5.44 | 5.57 | 7.6 | 21 | 5.46 | ≥ 20 | 65 |  | 
CC(=O)N[C@H]1[C@H](O[C@@H]2c3ccc(c(Cl)c3)Oc3cc4cc(c3O)Oc3ccc(cc3Cl)C[C@H]3NC(=O)[C@H](NS(=O)(=O)c5ccccc5)c5ccc(O)c(c5)Oc5cc(O)cc(c5)[C@H](NC3=O)C(=O)N[C@H]4C(O)N[C@H]3C(=O)N[C@H]2C(=O)N[C@@H](C(=O)O)c2cc(O)cc(O)c2-c2cc3ccc2O)O[C@H](CO)[C@@H](O)[C@@H]1O (some centres not stated) | 4.29 | 100 | > 50 | 5.26 | 4.80 | 4.28 | 4.60 | 4.64 | 4.68 | 4.34 | 6.8 | 11 | 4.57 | ≥ 20 | > 100 |  | 
CCCCCCSC1=C(SCCCCCC)C(=O)N(Cc2cn(C3C(=O)N[C@@H]4Cc5ccc(c(Cl)c5)Oc5cc6cc(c5O)Oc5ccc(cc5Cl)[C@@H](O[C@@H]5O[C@H](CO)[C@@H](O)[C@H](O)[C@H]5NC(C)=O)[C@H]5NC(=O)[C@H](NC(O)[C@@H]6NC(=O)[C@@H](NC4=O)c4cc(O)cc(c4)Oc4cc3ccc4O)c3ccc(O)c(c3)-c3c(O)cc(O)cc3[C@H](C(=O)O)NC5=O)nn2)C1=O (some centres not stated) | 5.64 | ≥ 4 | ≥ 50 | 5.05 | 5.51 | 5.54 | 5.72 | 5.72 | 5.57 | 5.40 | 6.4 | 9.5 | < 4.00 | ≥ 20 | 12 |  | 
CC(=O)Nc1ccc(S(=O)(=O)N[C@H]2C(=O)N[C@@H]3Cc4ccc(c(Cl)c4)Oc4cc5cc(c4O)Oc4ccc(cc4Cl)[C@@H](O[C@@H]4O[C@H](CO)[C@@H](O)[C@H](O)[C@H]4NC(C)=O)[C@H]4NC(=O)[C@H](NC(O)[C@@H]5NC(=O)[C@@H](NC3=O)c3cc(O)cc(c3)Oc3cc2ccc3O)c2ccc(O)c(c2)-c2c(O)cc(O)cc2[C@H](C(=O)O)NC4=O)cc1 (some centres not stated) | < 4.00 | 100 |  | < 4.00 | < 4.00 | < 4.00 | < 4.00 | < 4.00 | 4.33 | < 4.00 |  |  | < 4.00 | ≥ 20 | 60 |  | 
CCCCCCCCCCCCSC1=C(SCCCCCCCCCCCC)C(=O)N(Cc2cn(C3C(=O)N[C@@H]4Cc5ccc(c(Cl)c5)Oc5cc6cc(c5O)Oc5ccc(cc5Cl)[C@@H](O[C@@H]5O[C@H](CO)[C@@H](O)[C@H](O)[C@H]5NC(C)=O)[C@H]5NC(=O)[C@H](NC(O)[C@@H]6NC(=O)[C@@H](NC4=O)c4cc(O)cc(c4)Oc4cc3ccc4O)c3ccc(O)c(c3)-c3c(O)cc(O)cc3[C@H](C(=O)O)NC5=O)nn2)C1=O (some centres not stated) |  | 100 |  |  | < 4.00 | < 4.00 | < 4.00 | < 4.00 |  | < 4.00 |  |  | < 4.00 |  | 75 | < 4.00 | < 4.00
